# Assay results published in ChEMBL document CHEMBL4622957, “Green asymmetric synthesis of epoxypeptidomimetics and evaluation as human cathepsin K inhibitors” (Bioorg Med Chem, 2020).
# Calls of active or inactive are those of the source. The rule behind the calls is not given here.
# How the values were obtained:
# Procathepsin L [1] = target: T1, Procathepsin L (Homo sapiens, UniProt P07711); assay: Inhibition of cathepsin L (unknown origin) using fluorogenic Z-FR-MCA as substrate preincubated for 5 mins followed by substrate addition by spectrofluorimetric assay
# Target sequence in this assay (P07711 whole entry): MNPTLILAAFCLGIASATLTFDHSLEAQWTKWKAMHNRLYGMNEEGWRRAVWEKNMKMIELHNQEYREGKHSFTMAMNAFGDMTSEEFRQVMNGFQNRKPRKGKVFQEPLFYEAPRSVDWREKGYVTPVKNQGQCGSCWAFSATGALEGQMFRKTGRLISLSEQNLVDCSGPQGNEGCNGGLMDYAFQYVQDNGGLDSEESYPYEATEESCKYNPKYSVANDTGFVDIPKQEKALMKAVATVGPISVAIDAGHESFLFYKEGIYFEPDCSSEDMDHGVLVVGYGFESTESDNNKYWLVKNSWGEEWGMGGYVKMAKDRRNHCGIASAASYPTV
# Cathepsin K [2] = target: T2, Cathepsin K (Homo sapiens, UniProt P43235); assay: Inhibition of recombinant human cathepsin K using Z-Phe-Arg-MCA as fluorogenic substrate preincubated for 5 mins followed by substrate addition and measured after 5 mins by fluorimetric analysis
# T2 sequence (P43235 whole entry): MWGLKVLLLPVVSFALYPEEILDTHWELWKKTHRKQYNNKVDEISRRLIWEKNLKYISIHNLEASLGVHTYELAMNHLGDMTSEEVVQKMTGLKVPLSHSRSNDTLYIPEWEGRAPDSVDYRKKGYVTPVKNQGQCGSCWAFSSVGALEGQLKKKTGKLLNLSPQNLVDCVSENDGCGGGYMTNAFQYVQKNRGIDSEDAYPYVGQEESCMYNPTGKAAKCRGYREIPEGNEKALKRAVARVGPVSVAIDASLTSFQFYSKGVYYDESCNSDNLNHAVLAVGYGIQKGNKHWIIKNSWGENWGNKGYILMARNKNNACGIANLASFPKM
# Method in brief: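 Recombinant human CatK, expressed in Pichia pastoris and active-site titrated with E-64, was used at 2 nM in 0.1 M sodium acetate pH 5.5 with 2.5 mM DTT and 2.5 mM EDTA at room temperature. Enzyme and inhibitor were preincubated 5 min, then 10 μM Z-Phe-Arg-MCA was added. Fluorescence (ex 380/em 460 nm) was read for 5 min. Triplicates; % inhibition from initial rates; IC50 from ≥7 inhibitor concentrations.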
# Procathepsin L [3] = target: T1, Procathepsin L; assay: Inhibition of cathepsin L (unknown origin) at 25 uM using fluorogenic Z-FR-MCA as substrate preincubated for 5 mins followed by substrate addition by spectrofluorimetric assay relative to control
# Target sequence in this assay (P07711 114-333 limits assumed): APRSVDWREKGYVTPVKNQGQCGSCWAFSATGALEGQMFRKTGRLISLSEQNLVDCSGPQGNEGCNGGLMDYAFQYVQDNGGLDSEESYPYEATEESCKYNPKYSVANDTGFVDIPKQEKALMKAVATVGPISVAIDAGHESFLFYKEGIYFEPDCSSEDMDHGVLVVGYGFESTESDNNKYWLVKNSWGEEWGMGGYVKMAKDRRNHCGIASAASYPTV
# [4] = target: T3, Cathepsin K (Homo sapiens) (UniProt P43235); assay: Mixed type inhibition of recombinant human cathepsin K by Michaelis-Menten plot analysis
# T3 sequence (whole entry): T2 sequence (P43235 whole entry)
# Cathepsin K [5] = target: T2, Cathepsin K; assay: Binding affinity to recombinant human cathepsin K
IC50 (Procathepsin L [1]),IC50 (Cathepsin K [2]),inhibition (Procathepsin L [3]),inhibition [4],Ki (Cathepsin K [5]),Structure (SMILES)
5.36 µM,–,–,–,–,CCCCCCC[C@H]1O[C@@H]1C(OC(=O)c1ccc(I)cc1)C(=O)NC1CCCCC1 (stereo partly drawn)
> 50 µM,–,–,–,–,CCCCNC(=O)C([C@H]1O[C@@H]1c1ccccc1Br)N(Cc1ccccc1)C(=O)c1ccccc1 (stereo partly drawn)
–,2.21 µM,–,–,–,CCCCCCC[C@H]1O[C@@H]1C(OC(=O)c1ccc(I)cc1)C(=O)NC(C)(C)C (stereo partly drawn)
–,18.5 µM,0%,–,–,CCCCNC(=O)C([C@H]1O[C@@H]1c1ccccc1)N(Cc1ccccc1)C(=O)c1ccccc1 (stereo partly drawn)
–,3.81 µM,0%,–,–,CCCCCCC[C@H]1O[C@@H]1C(OC(=O)CCCCCBr)C(=O)NC(C)(C)C (stereo partly drawn)
–,3.35 µM,–,Active,5.45 µM,CCCCCCC[C@H]1O[C@@H]1C(OC(=O)c1ccc(I)cc1)C(=O)NCCCC (stereo partly drawn)
–,6.44 µM,30%,Active,9.57 µM,CCCCNC(=O)C([C@H]1O[C@@H]1c1ccccc1)N(C(=O)c1ccc(I)cc1)C(C)(C)C (stereo partly drawn)
> 50 µM,–,–,–,–,CCCCNC(=O)C([C@H]1O[C@@H]1c1ccccc1[N+](=O)[O-])N(Cc1ccccc1)C(=O)c1ccccc1 (stereo partly drawn)
–,7.6 µM,0%,–,–,CCCCCCC[C@H]1O[C@@H]1C(OC(=O)C1CCCCC1)C(=O)NC(C)(C)C (stereo partly drawn)
–,–,0%,–,–,CCCCNC(=O)C([C@H]1O[C@@H]1CC)N(Cc1ccccc1)C(=O)c1ccccc1 (stereo partly drawn)
